Holding throughout (experiment): intrinsic Trp fluorescence titration, Scatchard analysis
Assay type in all cases: binding

One test concerns the target T1, ovalbumin (OVA) (Gallus gallus, UniProt P01012).
T1 sequence (P01012 2-386): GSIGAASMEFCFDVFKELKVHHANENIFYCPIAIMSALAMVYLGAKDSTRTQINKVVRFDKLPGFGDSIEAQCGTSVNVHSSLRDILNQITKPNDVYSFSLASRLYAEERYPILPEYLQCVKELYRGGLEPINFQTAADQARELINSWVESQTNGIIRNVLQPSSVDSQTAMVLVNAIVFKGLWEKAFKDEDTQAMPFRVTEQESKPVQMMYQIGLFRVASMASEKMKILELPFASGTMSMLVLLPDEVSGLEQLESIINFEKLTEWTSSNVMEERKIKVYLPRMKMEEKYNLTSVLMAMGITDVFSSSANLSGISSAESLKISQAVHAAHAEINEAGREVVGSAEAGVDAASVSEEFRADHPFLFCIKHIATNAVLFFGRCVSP
An outline of the steps:
(§1)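 Trp fluorescence read with 295 nm excitation and 335–360 nm emission. Fraction bound was taken from intensity relative to unbound and saturated protein. K was taken from the slope of linear Scatchard (ν/c vs ν) segments.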

Test [1] deals with α-chymotrypsinogen A (aCHY) (Bos taurus, UniProt P00766). An outline of the steps: as §1
Test [2] addresses Bovine Serum albumin (BSA) (Bos taurus, UniProt P02769). The method, boiled down: as §1

pKd: −log10 of the molar value.

Bovine Serum albumin (BSA), sequence (P02769 25-607): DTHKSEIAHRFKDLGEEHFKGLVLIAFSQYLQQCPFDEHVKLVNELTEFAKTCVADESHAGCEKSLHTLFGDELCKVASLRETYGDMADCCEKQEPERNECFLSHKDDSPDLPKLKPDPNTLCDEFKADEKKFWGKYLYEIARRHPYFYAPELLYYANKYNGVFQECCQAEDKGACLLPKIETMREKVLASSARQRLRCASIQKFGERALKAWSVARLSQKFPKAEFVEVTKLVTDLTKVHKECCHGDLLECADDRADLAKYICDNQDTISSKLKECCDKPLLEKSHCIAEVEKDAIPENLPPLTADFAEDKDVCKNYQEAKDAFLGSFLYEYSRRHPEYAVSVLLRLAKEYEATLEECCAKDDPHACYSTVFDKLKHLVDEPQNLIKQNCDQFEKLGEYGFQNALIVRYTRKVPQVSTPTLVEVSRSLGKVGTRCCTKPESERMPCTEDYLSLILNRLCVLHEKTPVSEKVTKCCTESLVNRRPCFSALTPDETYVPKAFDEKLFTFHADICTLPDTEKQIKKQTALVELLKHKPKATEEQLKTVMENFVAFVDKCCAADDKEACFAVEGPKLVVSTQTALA

In the case of `CCCCCCCCCCCCOS(=O)(=O)O` [SDS], the pKd – broadly, the Kd on a negative log10 scale, so that one unit is a factor of ten – on ovalbumin (OVA) was 4.93; in test [1] it was 3.34; in test [2], 4.65.
Compound `C=CCCCCCCCCCOS(=O)(=O)O` [SUS] gave a pKd in test [1] of 3.30.

For the origin of these results see PMC3172397 (Journal of colloid and interface science, 2011).
